Results: ChEMBL document CHEMBL1130413, “Novel 3'-C/N-substituted 2',3'-beta-D-dideoxynucleosides as potential chemotherapeutic agents. 1. Thymidine derivatives: synthesis, structure, and broad spectrum antiviral properties” (J Med Chem, 1997)

Key:
[1] = system: CEM-TK(-); test: Cytotoxic concentration which is required to reduce CEM/TK- cell viability by 50%.; format: functional; details: Homo sapiens
[2] = system: CEM-TK(-); test: 50% effective concentration of compound which is required to protect Thymidine kinase deficient human CEM (CEM/TK-) cells against HIV-2.; format: functional, cell-based
[3] = system: CCRF-CEM; test: Cytotoxic concentration which is required to reduce human CEM cell viability by 50%.; format: functional
In short: (§1)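 Human CEM or Molt-4 cells seeded at 7.5 × 10^5 cells/mL with varying compound concentrations. Incubated 3 days at 37 °C in humidified CO2. Viable cells counted with a Coulter counter. Value is the concentration reducing viable cell number by 50%.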

[4] = system: CCRF-CEM; test: 50% effective concentration of compound which is required to protect human CEM cells against HIV-1 induced giant cell formation.; format: functional, cell-based
In short: (§2)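 CEM cells at 250000–300000 cells/mL infected with HIV-1 (IIIB) or HIV-2 (ROD) at 100 CCID50/mL. Infected cells mixed with serial compound dilutions and incubated 4 days at 37 °C. Syncytium (giant cell) formation then scored. Values averaged over two independent experiments.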

[5] = system: CCRF-CEM; test: 50% effective concentration of compound which is required to protect human CEM cells against HIV-2 induced giant cell formation.; format: functional, cell-based; in short: as §2
[6] = system: E6SM; test: 50% Minimum inhibitory concentration which is required to reduce cytopathogenicity induced by (196) strain of HSV-2 virus on human E6SM cells.; format: functional
In short: (§3)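 Confluent cell monolayers infected with 100 CCID50 virus and left 1 h for adsorption. Residual virus then removed and compound added at serial dilutions (400, 200, 100 ... µg/mL). Value is the concentration giving 50% reduction of CPE.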

[7] = system: E6SM; test: 50% Minimum inhibitory concentration which is required to reduce cytopathogenicity induced by (G) strain of HSV-2 virus on human E6SM cells.; format: functional; in short: as §3
[8] = system: E6SM; test: 50% Minimum inhibitory concentration which is required to reduce cytopathogenicity induced by (KOS) strain of HSV-1 virus on human E6SM cells.; format: functional; in short: as §3
[9] = system: E6SM; test: 50% Minimum inhibitory concentration which is required to reduce cytopathogenicity induced by (Lyons) strain of HSV-2 virus on human E6SM cells.; format: functional; in short: as §3
[10] = system: E6SM; test: 50% Minimum inhibitory concentration which is required to reduce cytopathogenicity induced by (Mc Intyre) strain of HSV-1 virus on human E6SM cells.; format: functional; in short: as §3
[11] = system: E6SM; test: 50% Minimum inhibitory concentration which is required to reduce cytopathogenicity induced by TK-(B2006) strain of HSV-1 virus on human E6SM cells.; format: functional; in short: as §3
[12] = system: E6SM; test: 50% Minimum inhibitory concentration which is required to reduce cytopathogenicity induced by Vaccinia virus (VV) on human E6SM cells.; format: functional; in short: as §3
[13] = system: FM3A; test: EC50 is the cytotoxic concentration of compound required to reduce FM3A/TK- (Thymidine kinase deficient murine mammary carcinoma cells) cell viability by 50%.; format: functional, cell-based; details: Mus musculus
In short: (§4)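 Murine L1210 or FM3A-derived cells seeded at 5 × 10^5 cells/mL with varying compound concentrations. Incubated 2 days at 37 °C in humidified CO2. Viable cells counted with a Coulter counter. Value is the concentration reducing viable cell number by 50%.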

[14] = system: FM3A; test: EC50 is the cytotoxic concentration of compound required to reduce FM3A/TK- HSV-1TK+ cell viability by 50%.; format: functional, cell-based; details: Mus musculus; in short: as §4
[15] = system: FM3A; test: EC50 is the cytotoxic concentration of compound required to reduce FM3A (murine mammary carcinoma cells) cell viability by 50%.; format: functional, cell-based; details: Mus musculus; in short: as §4
[16] = system: HEL; test: 50% Minimum inhibitory concentration which is required to reduce cytopathogenicity induced by TK-(B2006) strain of HSV-1 virus on human embryonic HEL cells.; format: functional; in short: as §3
[17] = system: HEL; test: 50% Minimum inhibitory concentration which is required to reduce cytopathogenicity induced by (G) strain of HSV-2 virus on human embryonic HEL cells.; format: functional; in short: as §3
[18] = system: HEL; test: 50% Minimum inhibitory concentration which is required to reduce cytopathogenicity induced by (KOS) strain of HSV-1 virus on human embryonic HEL cells.; format: functional; in short: as §3
[19] = system: HEL; test: 50% Minimum inhibitory concentration which is required to reduce cytopathogenicity induced by (Lyons) strain of HSV-2 virus on human embryonic HEL cells.; format: functional; in short: as §3
[20] = system: HEL; test: 50% Minimum inhibitory concentration which is required to reduce cytopathogenicity induced by (Mc Intyre) strain of HSV-1 virus on human embryonic HEL cells.; format: functional; in short: as §3
[21] = system: HEL; test: 50% Minimum inhibitory concentration which is required to reduce cytopathogenicity induced by (OKA) strain of Varicella Zoster virus on human embryonic HEL cells.; format: functional
[22] = system: MT4; test: 50% effective concentration of compound which is required to protect human MT-4 cells against cytopathogenicity of HIV-1.; format: functional, cell-based
[23] = system: MT4; test: 50% effective concentration of compound which is required to protect human MT-4 cells against cytopathogenicity of HIV-2.; format: functional, cell-based
[24] = system: L1210; test: EC50 is the cytotoxic concentration of compound required to reduce L1210 (murine leukemia cells) cell viability by 50%.; format: functional, cell-based; details: Mus musculus; in short: as §4
[25] = system: MT4; test: Cytotoxic concentration which is required to reduce human MT-4 cell viability by 50%.; format: functional
[26] = system: MOLT-4; test: EC50 is the cytotoxic concentration of compound required to reduce Molt4/C8 (human T-lymphocyte) cell viability by 50%.; format: functional, cell-based; in short: as §1
[27] = Minimum cytotoxic concentration which causes microscopically detectable alteration of normal cell morphology after 2 days of incubation.; format: functional; details: 48 h
In short: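 Uninfected E6SM cells exposed to compound for 2 days. Minimum concentration giving a microscopically detectable change in normal cell morphology recorded.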

[28] = Selectivity index of HIV-1 and HIV-2 with respect to CEM cells; format: functional, CCRF-CEM
In short: (§5)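 Selectivity index calculated as average CC50 divided by average EC50. Each average comes from two independent experiments, using HIV-1 (IIIB) and HIV-2 (ROD) in CEM or MT-4 cells.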

[29] = Selectivity index of HIV-1 and HIV-2 with respect to MT-4 cells; format: functional, MT4; in short: as §5
[30] = system: E6SM; test: 50% Minimum inhibitory concentration which is required to reduce cytopathogenicity induced by (F) strain of HSV-1 virus on human E6SM cells.; format: functional; in short: as §3

SMILES: CC(=O)O/N=C1/C[C@H](n2cc(C)c(=O)[nH]c2=O)O[C@@H]1CO.CC(=O)O/N=C1\C[C@H](n2cc(C)c(=O)[nH]c2=O)O[C@@H]1CO (racemic)
- CC50 [1]: > 200 µg/mL
- EC50 [2]: > 20 µg/mL
- CC50 [3]: 104 µg/mL
- EC50 [4]: 1 µg/mL
- EC50 [5]: 0.8 µg/mL
- MIC [6]: 70 µg/mL
- MIC [7]: 1 µg/mL
- MIC [8]: 0.9 µg/mL
- MIC [9]: 4 µg/mL
- MIC [10]: 2 µg/mL
- MIC [11]: > 200 µg/mL
- MIC [12]: 70 µg/mL
- EC50 [13]: > 200 µg/mL
- EC50 [14]: > 200 µg/mL
- EC50 [15]: > 200 µg/mL
- MIC [16]: > 5 µg/mL
- MIC [17]: 2.8 µg/mL
- MIC [18]: 3.8 µg/mL
- MIC [19]: 2 µg/mL
- MIC [20]: 2.7 µg/mL
- MIC [21]: 20 µg/mL
- EC50 [22]: 0.05 µg/mL
- EC50 [23]: 0.05 µg/mL
- EC50 [24]: 19 µg/mL
- CC50 [25]: 7.1 µg/mL
- EC50 [26]: 14 µg/mL
- MCC [27]: 400 µg/mL
- Selectivity index [28]: 130
- Selectivity index [29]: 182
- MIC [30]: 5 µg/mL
